Data taken from PMC5089614 (British Journal of Clinical Pharmacology, 2016).
“Also recorded” adds a separate entry of the source.

Assay: Safety/tolerability: adverse events graded by NCI CTCAE v4.03
Format: in vivo, human
Method in brief: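 Solid tumour patients got oral test compound by hepatic group: normal 4 mg, moderate 2.3 mg, severe 1.5 mg. Dosing continued in a second part, with escalation allowed up to 4 mg. AEs were monitored from first dose until 30 days after the last dose and graded by CTCAE v4.03. Safety population was all patients with ≥1 dose. Investigators assigned relatedness.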

[1] = moderate impairment 2.3 mg (n = 15)
[2] = n = 1, not attributed to ixazomib
[3] = severe impairment 1.5 mg (n = 20)

## CC(C)C[C@H](NC(=O)CNC(=O)c1cc(Cl)ccc1Cl)B(O)O [ixazomib]
All patients (N = 48)
  Drug-related AEs, patients: 46%
  Drug-related decreased appetite: 8%
  Drug-related dehydration: 6%
  Drug-related diarrhoea: 6%
  Drug-related fatigue: 8%
  Drug-related nausea: 17%
  Drug-related vomiting: 10%
  drug-related serious dehydration: 4%
  drug-related serious dyspnoea: 2%
  drug-related serious fall: 2%
  drug-related serious oesophageal ulcer: 2%
  grade 3 drug-related anaemia: 2%
  grade 3 drug-related dehydration: 6%
  grade 3 drug-related fall: 2%
  grade 3 drug-related fatigue: 4%
  grade 4 drug-related AE: no drug‐related grade 4 adverse events; also recorded: no patient had a grade 4 drug‐related AE
  patients with serious AEs: 65%
  rate of on-study deaths: 29%
All patients, none related to ixazomib, all related to progressive disease
  on-study deaths, number: 14
Five serious AEs in four patients
  patients with drug-related serious AEs: 8%
Moderate hepatic impairment, 2.3 mg
  incidence of drug-related grade ≥3 AEs: 20%
[1]
  Abdominal pain, any-grade TEAE: 2 (13) n (%)
  Acute renal failure, any-grade TEAE: 1 (7) n (%)
  Acute renal failure, grade ≥3 TEAE: 1 (7) n (%)
  Anaemia, any-grade TEAE: 3 (20) n (%)
  Anaemia, grade ≥3 TEAE: 1 (7) n (%)
  Any-grade AE: 15 (100) n (%)
  Ascites, any-grade TEAE: 3 (20) n (%)
  Ascites, grade ≥3 TEAE: 2 (13) n (%)
  Back pain, any-grade TEAE: 0 n (%)
  Cough, any-grade TEAE: 2 (13) n (%)
  Decreased appetite, any-grade TEAE: 2 (13) n (%)
  Dehydration, any-grade TEAE: 2 (13) n (%)
  Dehydration, grade ≥3 TEAE: 2 (13) n (%)
  Diarrhoea, any-grade TEAE: 1 (7) n (%)
  Dyspnoea, any-grade TEAE: 3 (20) n (%)
  Fatigue, any-grade TEAE: 4 (27) n (%)
  Fatigue, grade ≥3 TEAE: 1 (7) n (%)
  Grade ≥3 AE: 13 (87) n (%)
  Hyperbilirubinaemia, any-grade TEAE: 5 (33) n (%)
  Hyperbilirubinaemia, grade ≥3 TEAE: 5 (33) n (%)
  Hyperkalaemia, any-grade TEAE: 2 (13) n (%)
  Hypotension, any-grade TEAE: 1 (7) n (%)
  Hypotension, grade ≥3 TEAE: 1 (7) n (%)
  Insomnia, any-grade TEAE: 2 (13) n (%)
  Leukocytosis, grade ≥3 TEAE: 1 (7) n (%)
  Nausea, any-grade TEAE: 4 (27) n (%)
  Peripheral oedema, any-grade TEAE: 9 (60) n (%)
  Pyrexia, any-grade TEAE: 2 (13) n (%)
  Upper abdominal pain, any-grade TEAE: 1 (7) n (%)
  Vomiting, any-grade TEAE: 2 (13) n (%)
[2]
  discontinuation owing to acute hepatic failure: 2%
  discontinuation owing to acute renal failure: 2%
  discontinuation owing to axillary pain/groin pain: 2%
  discontinuation owing to confusional state: 2%
  discontinuation owing to peritoneal haemorrhage: 2%
  discontinuation owing to progression of pancreatic carcinoma: 2%
Normal function 4 mg (n = 13)
  Abdominal pain, any-grade TEAE: 2 (15) n (%)
  Acute renal failure, any-grade TEAE: 0 n (%)
  Acute renal failure, grade ≥3 TEAE: 0 n (%)
  Anaemia, any-grade TEAE: 2 (15) n (%)
  Anaemia, grade ≥3 TEAE: 1 (8) n (%)
  Any-grade AE: 13 (100) n (%)
  Ascites, any-grade TEAE: 0 n (%)
  Ascites, grade ≥3 TEAE: 0 n (%)
  Back pain, any-grade TEAE: 2 (15) n (%)
  Cough, any-grade TEAE: 1 (8) n (%)
  Decreased appetite, any-grade TEAE: 7 (54) n (%)
  Dehydration, any-grade TEAE: 3 (23) n (%)
  Dehydration, grade ≥3 TEAE: 0 n (%)
  Diarrhoea, any-grade TEAE: 4 (31) n (%)
  Dyspnoea, any-grade TEAE: 4 (31) n (%)
  Fatigue, any-grade TEAE: 6 (46) n (%)
  Fatigue, grade ≥3 TEAE: 2 (15) n (%)
  Grade ≥3 AE: 6 (46) n (%)
  Hyperbilirubinaemia, any-grade TEAE: 0 n (%)
  Hyperbilirubinaemia, grade ≥3 TEAE: 0 n (%)
  Hyperkalaemia, any-grade TEAE: 1 (8) n (%)
  Hypotension, any-grade TEAE: 0 n (%)
  Hypotension, grade ≥3 TEAE: 0 n (%)
  Insomnia, any-grade TEAE: 3 (23) n (%)
  Leukocytosis, grade ≥3 TEAE: 0 n (%)
  Nausea, any-grade TEAE: 9 (69) n (%)
  Peripheral oedema, any-grade TEAE: 2 (15) n (%)
  Pyrexia, any-grade TEAE: 1 (8) n (%)
  Upper abdominal pain, any-grade TEAE: 2 (15) n (%)
  Vomiting, any-grade TEAE: 7 (54) n (%)
Normal hepatic function, 4 mg
  incidence of drug-related grade ≥3 AEs: 23%
One patient, grade 2, treatment-related, history of neuropathy
  incidence of peripheral neuropathy (PN): 2%
Seven events in total, all grade 1 or 2, none serious
  patients with rash-related AEs: Five
Severe hepatic impairment group
  on-study deaths, number: eight
Severe hepatic impairment, 1.5 mg
  incidence of drug-related grade ≥3 AEs: 5%
[3]
  Abdominal pain, any-grade TEAE: 2 (10) n (%)
  Acute renal failure, any-grade TEAE: 6 (30) n (%)
  Acute renal failure, grade ≥3 TEAE: 5 (25) n (%)
  Anaemia, any-grade TEAE: 3 (15) n (%)
  Anaemia, grade ≥3 TEAE: 2 (10) n (%)
  Any-grade AE: 20 (100) n (%)
  Ascites, any-grade TEAE: 3 (15) n (%)
  Ascites, grade ≥3 TEAE: 2 (10) n (%)
  Back pain, any-grade TEAE: 3 (15) n (%)
  Cough, any-grade TEAE: 3 (15) n (%)
  Decreased appetite, any-grade TEAE: 1 (5) n (%)
  Dehydration, any-grade TEAE: 3 (15) n (%)
  Dehydration, grade ≥3 TEAE: 2 (10) n (%)
  Diarrhoea, any-grade TEAE: 1 (5) n (%)
  Dyspnoea, any-grade TEAE: 4 (20) n (%)
  Fatigue, any-grade TEAE: 5 (25) n (%)
  Fatigue, grade ≥3 TEAE: 1 (5) n (%)
  Grade ≥3 AE: 18 (90) n (%)
  Hyperbilirubinaemia, any-grade TEAE: 5 (25) n (%)
  Hyperbilirubinaemia, grade ≥3 TEAE: 5 (25) n (%)
  Hyperkalaemia, any-grade TEAE: 2 (10) n (%)
  Hypotension, any-grade TEAE: 4 (20) n (%)
  Hypotension, grade ≥3 TEAE: 2 (10) n (%)
  Insomnia, any-grade TEAE: 1 (5) n (%)
  Leukocytosis, grade ≥3 TEAE: 2 (10) n (%)
  Nausea, any-grade TEAE: 5 (25) n (%)
  Peripheral oedema, any-grade TEAE: 4 (20) n (%)
  Pyrexia, any-grade TEAE: 4 (20) n (%)
  Upper abdominal pain, any-grade TEAE: 2 (10) n (%)
  Vomiting, any-grade TEAE: 4 (20) n (%)
Total (N = 48)
  Abdominal pain, any-grade TEAE: 6 (13) n (%)
  Acute renal failure, any-grade TEAE: 7 (15) n (%)
  Acute renal failure, grade ≥3 TEAE: 6 (13) n (%)
  Anaemia, any-grade TEAE: 8 (17) n (%)
  Anaemia, grade ≥3 TEAE: 4 (8) n (%)
  Any-grade AE: 48 (100) n (%)
  Ascites, any-grade TEAE: 6 (13) n (%)
  Ascites, grade ≥3 TEAE: 4 (8) n (%)
  Back pain, any-grade TEAE: 5 (10) n (%)
  Cough, any-grade TEAE: 6 (13) n (%)
  Decreased appetite, any-grade TEAE: 10 (21) n (%)
  Dehydration, any-grade TEAE: 8 (17) n (%)
  Dehydration, grade ≥3 TEAE: 4 (8) n (%)
  Diarrhoea, any-grade TEAE: 6 (13) n (%)
  Dyspnoea, any-grade TEAE: 11 (23) n (%)
  Fatigue, any-grade TEAE: 15 (31) n (%)
  Fatigue, grade ≥3 TEAE: 4 (8) n (%)
  Grade ≥3 AE: 37 (77) n (%)
  Hyperbilirubinaemia, any-grade TEAE: 10 (21) n (%)
  Hyperbilirubinaemia, grade ≥3 TEAE: 10 (21) n (%)
  Hyperkalaemia, any-grade TEAE: 5 (10) n (%)
  Hypotension, any-grade TEAE: 5 (10) n (%)
  Hypotension, grade ≥3 TEAE: 3 (6) n (%)
  Insomnia, any-grade TEAE: 6 (13) n (%)
  Leukocytosis, grade ≥3 TEAE: 3 (6) n (%)
  Nausea, any-grade TEAE: 18 (38) n (%)
  Peripheral oedema, any-grade TEAE: 15 (31) n (%)
  Pyrexia, any-grade TEAE: 7 (15) n (%)
  Upper abdominal pain, any-grade TEAE: 5 (10) n (%)
  Vomiting, any-grade TEAE: 13 (27) n (%)
